Measured values: PMC3064480 (Molecular bioSystems, 2010)
Entries after “also recorded” stand apart in the source; their conditions may differ. Ends that are not written are not given here.

Assays:
[1] = test system: TGF-β responsive SBE(CAGA)12-luciferase reporter, Mv1Lu cells; test: Reporter gene assay, SBE; type: cell-based, mink; conditions: 10 μM SB-431542; 10 pM TGF-β1
Method in brief: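 Mv1Lu cells stably carrying the SBE(CAGA)12-Luc reporter were grown in DMEM with 10% FBS. About 4000 cells were plated and left to attach overnight. Medium was changed to DMEM with 0.2% FBS 4 h before treatment. Cells received TGF-β1, TGF-β1 with serial dilutions of test peptide, or peptide alone, with untreated cells as control, in triplicate. After 18-24 h, Bright-Glo luminescence was normalised to cell number by CellTiter-Glo.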

[2] = test system: ActRII-ED; test: SPR, ActRII-ED; type: binding, human; conditions: verification of immobilized receptor activity
Method in brief: (§1)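 In a separate run, recombinant human β-glycan-ED (residues 21-781), BMPR-IA-ED (Gln24-Arg152, Fc chimera) and ActRII-ED (Ser25-Pro134, Fc chimera) were amine-coupled on a CM5 chip to about 1600, 3300 and 4300 RU. Serial dilutions of peptide-bearing dendrimer in HBS, within 2.9 nM–6 μM, were injected for 5 min with 5 min dissociation at 10 μL/min. Reference subtraction and HCl regeneration were used.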

[3] = test system: BMPR-IA-ED; test: SPR, BMPR-IA-ED; type: binding, human; conditions: verification of immobilized receptor activity
Method in brief: as §1

[4] = molecular target: T1, TβRII-ED (residues 1-137) (Homo sapiens, UniProt P37173); test: competition ELISA; type: binding
Method in brief: (§2)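 Equimolar TβRI-ED (residues 1-101, 1.0 μg) or TβRII-ED (1-137, 1.5 μg), E. coli-expressed and refolded, was coated at 4 °C for 12 h. For Kd, M13 phage clones at various concentrations were bound for 1 h at room temperature in 2% BSA/PBS/0.5% Tween 20, with BSA wells as control. For IC50, fixed phage near its apparent Kd was mixed with varying peptide. Read-out was anti-M13-HRP, then ABTS/H2O2 for 30 min and A405; mean ± SD.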

[5] = molecular target: T2, TβRI-ED (Homo sapiens, UniProt P36897); test: competition ELISA; type: binding
T2 sequence (P36897 25-125): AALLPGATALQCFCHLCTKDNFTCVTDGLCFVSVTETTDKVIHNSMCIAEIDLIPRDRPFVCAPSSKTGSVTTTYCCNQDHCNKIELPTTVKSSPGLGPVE
Method in brief: as §2

[6] = molecular target: T1, TβRII-ED (residues 1-137); test: SPR, TβRII-ED; type: binding
Method in brief: (§3)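 CM5 chip with HBS (pH 7.4) running buffer. TβRI-ED (residues 7-91), TβRII-ED (1-137) and endoglin-ED (26-586) were amine-coupled (EDC/NHS) from 20 μg/mL in 10 mM NaOAc pH 5.0 to about 3600, 1900 and 7300 RU, then blocked with ethanolamine. The protein-free reference signal was subtracted. Surfaces were regenerated with 100 mM HCl for 30 s.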

[7] = test system: TβRI-ED; conditions: TGF-β alone; cited from earlier work
[8] = molecular target: TβRII; conditions: read-out: Kd (binding to two copies of TβRII); approximate (~) range; cited from earlier work
[9] = molecular target: artificially dimerized TβRII-ED; conditions: previous SPR studies; cited from earlier work
[10] = molecular target: T3, TβRI-ED (residues 7-91) (Homo sapiens, UniProt P36897); test: SPR, TβRI-ED; type: binding; conditions: TGF-β1 41 pM to 30 nM
T3 sequence (P36897 31-115): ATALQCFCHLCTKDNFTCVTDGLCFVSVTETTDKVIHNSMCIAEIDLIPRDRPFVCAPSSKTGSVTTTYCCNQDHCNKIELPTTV
Method in brief: as §3

[11] = molecular target: monomeric TβRII-ED; conditions: previous SPR studies; cited from earlier work

Which “inhibition of TGF-β-induced luciferase gene expression” value [1] does the source give for `NC(=O)c1ccc(-c2nc(-c3ccc4c(c3)OCO4)c(-c3ccccn3)[nH]2)cc1` [SB-431542] here?
Its value is “completely blocked; also recorded: inhibited TGF-β regulated luciferase gene expression”.

Which “binding of BMP-4” value [2] does the source give for “BMP-4: known ligand of BMPR-IA and ActRII” here?
Its value is “ability to bind BMP-4”.

And the “binding of BMP-4” value [3]?
The value was “ability to bind BMP-4”.

With MHRMPSFLPTTL [Pep2] as the compound, how does the IC50 [4] read?
The IC50 was 274 µM.

What about the Kd [4] of the same compound?
Its Kd is roughly 10 µM.

What about the IC50 [5] of the same compound?
The IC50 was 256 µM.

And the Kd [5]?
The Kd was roughly 10 µM.

For LTGKNFPMFHRN [Pep1], which IC50 [4] is on record?
The IC50 was 156 µM.

What about the Kd [4] of the same compound?
The Kd was roughly 10 µM.

And the IC50 [5]?
Its IC50 is 110 µM.

And the Kd [5]?
Its Kd is roughly 10 µM.

What does the source list for “TGF-β: transforming growth factor β, generic wording; TGF-β1 in the authors' own experiments”?
saturating concentration ([6]; binding to TβRII-ED, SPR): 10 nM; affinity for TβRI-ED [7]: weak affinity

Which Kd [8] does the source give for TGF-β3: TGF-β isoform 3 here?
Its Kd is 0.005 to 0.03 nM.

Which Kd [9] does the source give for “TGF-β1: Recombinant human TGF-β1, disulfide-linked homodimer growth factor” here?
The Kd was roughly 5 pM.

What about the Kd ([6]; read-out: apparent Kd, TGF-β1 41 pM to 30 nM, dose dependent SPR responses, surface a mixture of monomeric and dimeric receptor) of the same compound?
The Kd was roughly 1.4 nM.

And the Kd [8]?
The Kd was 0.005 to 0.03 nM.

And the “binding to TβRI-ED surface” value [10]?
Its value is “did not bind detectably; also recorded: no observable affinity”.

And the Kd [11]?
The Kd was roughly 100 nM.
